Measured values: the EternaBench riboswitch data

Test system: MS2 coat protein
Experiment: apparent Kd, MS2 coat protein; higher = weaker binding; RNA-MaP array; FMN 200 µM where present
Outline: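 On Illumina sequencing-chip clusters, designs were transcribed by stalled E. coli RNA polymerase and titrated with SNAP-549-labelled MS2 coat protein (0.7 or 1.5 nM, doubling to 3 µM), without and then with constant ligand, in 100 mM Tris-HCl pH 7.5, 80 mM KCl, 4 mM MgCl2, BSA, DTT, yeast tRNA and Tween-20. Apparent Kd is the median of filtered per-cluster curve fits to green signal normalised to red-channel RNA signal and control-cluster median Fmax.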

[1] = designed as: OFF switch for flavin mononucleotide, no ligand
[2] = ligand present: flavin mononucleotide, designed as: OFF switch for flavin mononucleotide
[3] = designed as: ON switch for flavin mononucleotide, no ligand
[4] = ligand present: flavin mononucleotide, designed as: ON switch for flavin mononucleotide

Sequence	apparent Kd [1] [nM]	apparent Kd [2] [nM]	apparent Kd [3] [nM]	apparent Kd [4] [nM]
GGAUAGGACAGAGGAUAUACGUGCUAGAGAUACUAUCAAAAUUUCCUCACAUGAGGAUCACCCAUGUAGAAGGCUGUCCUAUCG	270	52.1		
GGAUAGGACAGAGGAUAUACGUGCUAGAGAUUCUAGCAAAAUUUCCUCACAUGAGGAUCACCCAUGUAGAAGGCUGUCCUAUCG	15.6	321		
GGAUAGGACAGAGGAUAUACGUGCUAGCGAUACUAGCAAAAUUUCCUCACAUGAGGAUCACCCAUGUAGAAGGCUGUCCUAUCG	15.7	427		
GGAUAGGACAGAGGAUAUACUUGCUAGAGAUACUAGCAAAAUUUCCUCACAUGAGGAUCACCCAUGUAGAAGGCUGUCCUAUCG	6.95	54.5		
GGAUAUAACGUAGGAUAUCUGAGAAAUAGAUGAAGAGAAGGACGACAUGAGGAUCACCCAUGUGAUCUAUCAAUAUUAUACAUG	452	749		
GGAUAUAUACAGGAGGAUAUGAGAACAAAGACAUGAGGAUCACCCAUGUACAAAAGGUGGAACAAUCAGAAGGUCUAAACAACAAA			78.3	69
GGAUAUGUCGUCUACAUGAGGAUCACCCAUGUCGAUAGACAUGAGGAUAUUGAUAAGAAUUGUAUCGAGAAGGUAUGUAGGUCC			19.3	26.7
GGAUCCUGGGUCAGGAUAUGCUGACAGCUUUGUCAGCAGAAGGGACAUGAGGAUCACCCAUGUGCUCGGUUUUG	10.1	18.1		
GGAUCGAAUGUGAGGAUAUACCUAUGGAAACAUAGGUAGAAGGCACAUGAGGAUCACCCAUGUCCUAACGGUCC	419	456		
GGAUCGAGUGUGAGGAUAUACCACUGGAUACAGUGGUAGAAGGCACAUGAGGAUCACCCAUGUCCUUACGAUCC	81.4	436		
GGAUGACAAAGUCAUCCAAUACGAACAUGAGGAUCACCCAUGUAGGAUAUGCUACUCAAAGAGUAGCAGAAGGACAUGUGCCUU	33.8	252		
GGAUGACAAAGUCAUCCUAAACGAACAUGAGGAUCACCCAUGUAGGAUAUGCUACUGAAACAGUAGCAGAAGGACAUGUGCCUU	31.1	211		
GGAUGACAUAGUCAUCCUUAACGAACAUGAGGAUCACCCAUGUAGGAUAUGCUACUCAACGAGUAGCAGAAGGACAUGUGUCUU	26.5	142		
GGAUGAGAAACUCAUCCAUAACGAACAUGAGGAUCACCCAUGUAGGAUAUGCUACUCAAAGAGUAGCAGAAGGACAUGUGCCUU	29.8	259		
GGAUGAGCAAUAGGAUAUGCUGGGAUUGAAUGGGUAGAAGGAUUUCUAGUGGGAAAGACAUGAGGAUCACCCAUGUCGCGGCCC			23.8	25.3
GGAUGAUUAAUAGGAUAUUAGUUGUAAAAUGUUUAAGAAGGAUUAAUGAUUUAAACGACCAGUUACAUGAGGAUCACCCAUGUU			27.9	21.4
GGAUGCAAAGAGAAGGGCUACUGGUUGAAACCUGCGGCCUCUGGAACAUGAGGAUCACCCAUGUAGCAGGAUAUCUUUACGUCA	173	39.4		
GGAUGUCUGGAGGAUAUACAGACUAUUAGAUCAGUAGAAGGUCAGACAUGAGGAUCACCCAUGUUAGUGUAUCC	52	473		
GGAUUACAUGAGGAUCACCCAUGUGAGGAUAUCGAUGUCCAGUAAUACGUGCGGGACUCGAGAAGGCACUUGGA	40.1	200		
GGAUUUCCUGAGGAUAUUGCAUCACCUGAUUUAUAAGAAGGCAGAACAUGAGGAUCACCCAUGUGGGUAUUCGG	27.6	37.4		
GGCAGCUCGUGAGGAUAUACAACACUGCUUCGGCAGUGUAUUAAGAUCACAUGAGGAUCACCCAUGUAGAAGGCACGAGCUGAU	13.9	254		

Sequence	apparent Kd [1] [nM]	apparent Kd [2] [nM]	apparent Kd [3] [nM]	apparent Kd [4] [nM]
GGCGAACAGGCUAACAUGAGGAUCACCCAUGUGGACUCAUGGUAGGAUAUGCUGUAGAAACUACAGCAGAAGGGCCGGUGAGCC			66.1	294
GGCGAACGGGCUUACAUGAGGAUCACCCAUGUAGACUCAUGGUAGGAUAUGCUGUACAAAGUACAGCAGAAGGGCCGGUGAGCU			89.1	43.5
GGCGGCGCGGGCCACCGCAGGGCCAGAAGGACAUGAGGAUCACCCAUGUGGCAGAACAGGGCGGUGUAGGAUAUGGCAGGCUCG	35.5	76.2		
GGCGGGCACACUGGCCGCUGAAGGAGAAGGCAGUGCACAUGAGGAUCACCCAUGUCGCGUGUGCCUGAGGAUAUCCGUAAAACG	9.38	71.4		
GGCGGUGAUCUAUUAGGACACAUGAGGAUCACCCAUGUGACAGAGGAUAUACGGAACUUUGGAUAGUAGAAGGCUGUCGCAAAA	315	119		
GGCUCAUUUACAUUAAUGUGCAGACAGGAUAUCCACCGCGGUUCCUACAUGAGGAUCACCCAUGUGGAGAAGGGUCGCUAAUGG	29.1	72.2		
GGCUUCUUCACAGGAUAUGGUUUUUUAAGUAUACAUGAGGAUCACCCAUGUCCAGAAGGGUGAGGGUCCGGCGUACAGUGUCGG			645	30.4
GGGAAGUGCCAGAAGGCUCCCGGAUUCCUAGGGAGAGGAUAUGGCACAUGAGGAUCACCCAUGUGGUAGAUCUGUUUCGAAGUG	30.4	16.9		
GGGAGACAUGAGGAUCACCCAUGUGAAAACGUGGCAGGAUAUCGAUGGAAACCAUACUGUCGAGAAGGGCCUUGUC			56.7	35.6
GGGAUGUGAGGAUAUACAUGAACUAUCCACUGUGCUGGGCCACAUGAGGAUCACCCAUGUAGAAGGUACGCCCA	66.2	168		
GGGCACAAAGGAUAUACAUGAGGAUCACCCAUGUUCACCACAACAUGUUACUGCCCAAGUAGAAGGUUGGCCCA	38.7	288		
GGGCACAUCGGAGGAUAUCAUGUAAAUACAUGAGGAUCACCCAUGUCGAUGGAGACAUCGGAGAUUGAGAAGGCCGAUGUACCG			191	9.02
GGGCCCGGAGGAUAUACAUGAGGAUCACCCAUGUAGGGCCCGGGUAUUCCCGGGCCCUGUAGAAGGCCGGGUUU	14.3	18.8		
GGGCCCGGAGGAUAUACAUGAGGAUCACCCAUGUGCCGGGCCCAACGGGCCCGGCUGUGUAGAAGGCCGGGCCC	13.3	12.5		
GGGCUCGGUGUGAGGAUAUGCUCGGGUAAAUCUGGGUAGAAGGCACAUGAGGAUCACCCAUGUAAGCUGGGUCU	33.9	33.9		
GGGUACAUCGGAGGAUAUCAUGUAAAUACAUGAGGAUCACCCAUGUCGAUGGAAACAUCGGAGAUUGAGAAGGCCGAUGUACCG			9.76	5.01
GGGUACAUCGGAGGAUAUCAUGUAAAUACAUGAGGAUCACCCAUGUCGAUGGAGACAUCGCAGAUUGAGAAGGCCGAUGUACCG			28	5.26
GGGUACAUCGGAGGAUAUCAUGUAAAUACAUGAGGAUCACCCAUGUCGAUGGAGACAUCGGAGAUUGAGAAGGCCGAUGGACCG			163	8.74
GGGUACAUCGGAGGAUAUCAUGUAAAUACAUGAGGAUCACCCAUGUCGAUGGAGACAUCGGAGAUUGAGAAGGGCGAUGUACCG			647	75.8
GGGUACAUCGGAGGAUAUCAUGUAAAUACAUGAGGAUCACCCAUGUCGAUGGAGACCUCGGAGAUUGAGAAGGCCGAUGUACCG			694	201
